Published values from different studies.
MAOB: Amine oxidase [flavin-containing] B (MAOB, Homo sapiens, UniProt P27338)
PKN1: Serine/threonine-protein kinase N1 (PKN1, Homo sapiens, UniProt Q16512)
CA9: Carbonic anhydrase 9 (CA9, Homo sapiens, UniProt Q16790)
HRH1: Histamine H1 receptor (HRH1, Homo sapiens, UniProt P35367)
PADI4: Protein-arginine deiminase type-4 (PADI4, Homo sapiens, UniProt Q9UM07)

With `N#Cc1ccc(NC(=O)c2ccccc2O)cc1` the inhibition was 32% (MAOB; enzyme activity, inhibitor; 1 µM, 20 min).
`COc1cc2ncnc(Nc3ccc(F)c(Cl)c3)c2cc1NC(=O)/C=C/CN1CCCCC1` has an activity vs control of 87% (PKN1; enzyme activity, inhibitor; 1 µM).
`CCOc1ccc(C(=O)Nc2ccc([N+](=O)[O-])cc2C(F)(F)F)cc1OCC` has an inhibition of 62% (MAOB; enzyme activity, inhibitor; 1 µM, 20 min).
For `O=C(c1ccc(Cl)cc1)N(Cc1ccccc1)C1CCCCC1`, the inhibition was 3.4% (Endothelin receptor type B (EDNRB, Homo sapiens, UniProt P24530); cell-free assay; 10 µM).
The inhibition of `O=C(Nc1ccc([N+](=O)[O-])cc1)c1cc(Cl)ccc1O` is reported as 66% (MAOB; enzyme activity, inhibitor; 1 µM, 20 min).
`O=C1NC(=S)C(=Cc2cn(-c3ccccc3)nc2-c2ccc(Br)cc2)S1` has an inhibition of 33.5% (CA9; enzyme activity, inhibitor; 0.1 µM).
`CN1CCN(C2c3ccccc3CCc3ccccc32)CC1` has a kon of 567000 M⁻¹ s⁻¹ (HRH1; binding).
`Cn1c(=O)n(-c2ccc(C(C)(C)C#N)cc2)c2c3cc(-c4cnc5ccccc5c4)ccc3ncc21` gave an activity vs control of 84% (PKN1; enzyme activity, inhibitor; 1 µM).
`CN1CCC(=C2c3ccccc3CCc3cccnc32)CC1` has a kon of 533000 M⁻¹ s⁻¹ (HRH1; binding).
The inhibition of `O=C(Nc1ccccc1)c1cc(Cl)ccc1O` is reported as 44% (MAOB; enzyme activity, inhibitor; 1 µM, 20 min).
`CCOC(=O)C1CSc2[nH]c(=O)sc2C1c1cn(-c2ccccc2)nc1-c1ccc(C)cc1` (centres unmarked) gave an inhibition of 61.4% (CA9; enzyme activity, inhibitor; 1 µM).
For `C[C@@H]1CN(CC(=O)Nc2ccc3c(c2)Cc2cccc(-c4cc(=O)cc(N5CCOCC5)o4)c2S3)C[C@H](C)O1`, the activity vs control was 79% (PKN1; enzyme activity, inhibitor; 1 µM).
With `Cc1ccc(-c2nn(-c3ccccc3)cc2C2c3sc(=O)[nH]c3SC3C(=O)N(c4ccccc4)C(=O)C32)cc1` (centres unmarked) the inhibition was 17.8% (CA9; enzyme activity, inhibitor; 10 nM).
`COc1cc(NC(C)=O)c(Cl)cc1C(=O)Nc1nccs1` has an inhibition of 2.5% (Beta-1 adrenergic receptor (ADRB1, Homo sapiens, UniProt P08588); cell-free assay; 10 µM).
`C=CC(=O)Nc1cc(N2CCN(CC)CC2)ccc1Nc1cc(N(C)C(=O)Nc2c(Cl)c(OC)cc(OC)c2Cl)ncn1` has an activity vs control of 103% (PKN1; enzyme activity, inhibitor; 1 µM).
The kinact/KI of `N=C(CCl)NCCC[C@H](NC(=O)c1ccccc1C(=O)O)c1nn[nH]n1` is reported as 2660 M⁻¹ s⁻¹ (PADI4; enzyme activity, inhibitor).
`Cl.Cl.c1cc(-c2cnn3cc(-c4ccc(OCCN5CCCCC5)cc4)cnc23)ccn1` gave an activity vs control of 32% (PKN1; enzyme activity, inhibitor; 1 µM).
With `N#CC1CSc2[nH]c(=O)sc2C1c1cn(-c2ccccc2)nc1-c1ccc(Br)cc1` (centres unmarked) the inhibition was 88.5% (CA9; enzyme activity, inhibitor; 10 µM).
`CN1CCC(=C(c2ccccc2)c2ccccc2)CC1` gave a koff of 0.00583 s⁻¹ (HRH1; binding).
The Emax of `N=C(N)NCCC[C@H](NC(=O)[C@H](CC(=O)O)NC(=O)[C@H](Cc1c[nH]c2ccccc12)NC(=O)[C@H](CCCNC(=N)N)NC(=O)[C@@H](N)Cc1ccccc1)C(=O)N[C@@H](Cc1ccccc1)C(=O)NCC(=O)O` is reported as 90% (Melanocortin receptor 5 (Mus musculus, UniProt P41149); cAMP, agonist; HEK293).
`CCC(=O)NCC[C@@H]1CCc2cc(O)c3c(c21)CCO3` has a Km of 19.2 µM (Sulfotransferase 1A1 (SULT1A1, Homo sapiens, UniProt P50225); enzyme activity, substrate; pH 7).
For `O=C(Nc1ccc([N+](=O)[O-])cc1C(F)(F)F)c1cc(Cl)ccc1O`, the inhibition was 30% (MAOB; enzyme activity, inhibitor; 1 µM, 20 min).
`CN1CCC(=C2c3ccccc3CCc3ccccc32)CC1` gave a kon of 1.33e+06 M⁻¹ s⁻¹ (HRH1; binding).
`CCOC(=O)C1CSc2[nH]c(=O)sc2C1c1cn(-c2ccccc2)nc1-c1ccc(Br)cc1` (centres unmarked) has an inhibition of 61% (CA9; enzyme activity, inhibitor; 1 µM).
`O=C(Nc1cccc(Cl)c1)c1ccc([N+](=O)[O-])cc1Cl` has an inhibition of 36% (MAOB; enzyme activity, inhibitor; 1 µM, 20 min).
With `CC(C)(C)n1nnc([C@H](CCCNC(=N)CF)NC(=O)c2ccc(-c3ccccc3)cc2)n1` the kinact/KI was 20.8 M⁻¹ s⁻¹ (PADI4; enzyme activity, inhibitor).
The activity vs control of `CN(C)CCOc1ccc(-c2nc(-c3ccncc3)c(-c3ccc4c(c3)CC/C4=N\O)[nH]2)cc1` is reported as 95% (PKN1; enzyme activity, inhibitor; 1 µM).
With `O=C(Nc1ccc([N+](=O)[O-])cc1Cl)c1ccc(Cl)cc1` the inhibition was 25% (MAOB; enzyme activity, inhibitor; 1 µM, 20 min).
For `N=C(CF)NCCC[C@H](NC(=O)c1ccc(-c2ccccc2)cc1)c1nn[nH]n1`, the kinact/KI was 3.5 M⁻¹ s⁻¹ (PADI4; enzyme activity, inhibitor).
`CN1CCN(C2c3ccccc3C=Cc3ccccc32)CC1` gave a koff of 0.000583 s⁻¹ (HRH1; binding).
`CCOC(=O)C1CSc2[nH]c(=O)sc2C1c1cn(-c2ccccc2)nc1-c1ccccc1` (centres unmarked) gave an inhibition of 29% (CA9; enzyme activity, inhibitor; 0.1 µM).
`CN1CCC(C2c3ccccc3CCc3ccccc32)CC1` has a kon of 717000 M⁻¹ s⁻¹ (HRH1; binding).
With `O=C(Nc1ccc(N2C(=O)c3ccccc3C2=O)c(Cl)c1)c1ncccc1O` the Emax was 106% (Metabotropic glutamate receptor 1 (GRM1, Homo sapiens, UniProt Q13255); calcium signal, positive allosteric modulator; T-REx-293).
For `CCOC(=O)C1CSc2[nH]c(=O)sc2C1c1cn(-c2ccccc2)nc1-c1ccc(OC)cc1` (centres unmarked), the inhibition was 84.9% (CA9; enzyme activity, inhibitor; 10 µM).
`N=C(CCl)NCCC[C@H](NC(=O)c1ccccc1)c1nn[nH]n1` gave a kinact/KI of 287 M⁻¹ s⁻¹ (PADI4; enzyme activity, inhibitor).
With `COc1cc(N2CCOCC2)ccc1NC(=O)c1csc(-c2cccnc2)n1` the activity vs control was 87% (PKN1; enzyme activity, inhibitor; 1 µM).
For `CC(C)(C)n1nnc([C@H](CCCNC(=N)CCl)NC(=O)c2ccc(-c3ccccc3)cc2)n1`, the kinact/KI was 102 M⁻¹ s⁻¹ (PADI4; enzyme activity, inhibitor).
The inhibition of `CCOC(=O)C1CSc2[nH]c(=O)sc2C1c1cn(-c2ccccc2)nc1-c1ccc(Cl)cc1` (centres unmarked) is reported as 36% (CA9; enzyme activity, inhibitor; 0.1 µM).
`Nc1ncnc2c1ncn2[C@@H]1O[C@H](COP(=O)(O)OP(=O)(O)O)[C@@H](O)[C@H]1O` has a ΔTm of 4.5 to 4.8 °C (Katanin p60 ATPase-containing subunit A1 (Homo sapiens, UniProt O75449, D210C); thermal stability, DSF; 1 mM).
`CN(C)c1ccc(-c2nc3ncc(Cl)c(N4CCN(CC(=O)Nc5nccs5)CC4)c3[nH]2)cc1` has an activity vs control of 32% (PKN1; enzyme activity, inhibitor; 1 µM).
`CCOc1ccc(C(=O)Nc2ccc(Br)cc2)cc1OCC` gave an inhibition of 13% (MAOB; enzyme activity, inhibitor; 1 µM, 20 min).
The KI (inactivation) of `NNCCc1ccc(NC(=O)CCCc2ccccc2)cc1` is reported as 6.5 µM (MAOB; enzyme activity, inhibitor).
For `CC(C)(C)n1nnc([C@H](CCCNC(=N)CCl)NC(=O)c2ccccc2C(=O)O)n1`, the kinact/KI was 423 M⁻¹ s⁻¹ (PADI4; enzyme activity, inhibitor).
`CN1CCC(C2c3ccccc3C=Cc3ccccc32)CC1` gave a kon of 667000 M⁻¹ s⁻¹ (HRH1; binding).
